In ChEMBL document CHEMBL5252538, “β-Lactam analogues of combretastatin A-4 prevent metabolic inactivation by glucuronidation in chemoresistant HT-29 colon cancer cells” (Eur J Med Chem, 2017):
The source made the active and inactive calls. The rule behind the calls is not given here.

How the values were obtained:
MCF7 = test: Antiproliferative activity against […] human MCF7 cells assessed as inhibition of cell growth incubated for 72 hrs by alamar blue assay; type: functional, cell-based; details: MCF7, 72 h
Procedure, shortened: (§1)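 Cells seeded 24 h before treatment (HL-60 4 × 10⁴, MCF-7 5 × 10³ per well), then given medium, vehicle (1% ethanol v/v) or serial dilutions (eight concentrations) for 72 h. Alamar Blue (10% v/v) added for 3–5 h at 37 °C in the dark, fluorescence read at ex 530/em 590 nm. Viability expressed relative to vehicle (100%), IC50 from dose–response curves; three experiments in triplicate.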

HL-60 = test: Antiproliferative activity against […] human HL-60 cells assessed as inhibition of cell growth incubated for 72 hrs by alamar blue assay; type: functional, cell-based; details: HL-60, 72 h; procedure, shortened: as §1
HT-29 [1] = test: Antiproliferative activity against combretastatin A-4 resistant human HT-29 cells assessed as inhibition of cell growth incubated for 72 hrs by SRB assay; type: functional, cell-based; details: HT-29, 72 h
Procedure, shortened: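 HT-29 (DMEM Glutamax, 10% FBS) seeded at 1 × 10⁴ cells/well, treated after 24 h with vehicle (1% ethanol v/v) or serial dilutions (eight concentrations) for 72 h; viability measured by sulforhodamine B protocol. Percent viability relative to vehicle control, IC50 from dose–response curves; mean of three experiments in triplicate.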

Tubulin (Bos taurus) = Tubulin (Bos taurus) (UniProt Q6B856+Q862L2+Q862F3); test: Inhibition of bovine tubulin polymerisation assessed as fold reduction in Vmax at 10 uM measured every 30 secs for 30 mins by spectrophotometric method relative to control; type: protein assay
[2] = test system: Panel NCI-60 (60 carcinoma cell lines); test: Antiproliferative activity against human panel NCI-60 (60 carcinoma cell lines) assessed as inhibition of cell growth at 10 uM incubated for 72 hrs by SRB assay; type: functional, cell-based
HT-29 [3] = test: Induction of cell cycle arrest in human HT-29 cells assessed as accumulation of cells at G0/G1 phase at 1 uM incubated for 24 hrs by RAase A/PI staining based flow cytometry analysis (reference value: 57%); type: functional
HT-29 [4] = test: Induction of cell cycle arrest in human HT-29 cells assessed as accumulation of cells at G2/M phase at 1 uM incubated for 24 hrs by RAase A/PI staining based flow cytometry analysis (reference value: 16%); type: functional
HT-29 [5] = test: Induction of cell cycle arrest in human HT-29 cells assessed as accumulation of cells at G0/G1 phase at 1 uM incubated for 24 hrs in presence of 2,3-bis(amino((2aminophenyl)thio)methylene)succinonitrile by RAase A/PI staining based flow cytometry analysis (reference value: 57%); type: functional
HT-29 [6] = test: Induction of cell cycle arrest in human HT-29 cells assessed as accumulation of cells at G2/M phase at 1 uM incubated for 24 hrs in presence of 2,3-bis(amino((2-aminophenyl)thio)methylene)succinonitrile by RAase A/PI staining based flow cytometry analysis (reference value: 16%); type: functional
Tubulin (Homo sapiens) = Tubulin (Homo sapiens) (UniProt P68371+Q9H4B7+P0DPH7+P68366+Q13509+Q71U36+P04350+Q3ZCM7+P07437+P68363+Q9BQE3+Q6PEY2+Q13885+Q9BVA1+Q9BUF5); test: Induction of microtubule disruption in human HT-29 cells assessed as effect on microtubule organization at 1 uM incubated for 16 hrs by immunofluorescence based confocal microscopic analysis; type: cell-based
[7] = biological target: Tubulin beta (Homo sapiens) (UniProt P68371+Q9H4B7+Q13509+P04350+Q3ZCM7+P07437+Q13885+Q9BVA1+Q9BUF5+A6NNZ2); test: Binding affinity to colchicine binding site of beta-tubulin in human MCF7 cells assessed as inhibition of beta-tubulin-EBI adduct formation at 10 uM pretreated for 2 hrs followed by EBI addition and measured after 1.5 hrs by Western blot analysis; type: cell-based; details: time 3.5 hrs
Procedure, shortened: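 Cells seeded at 5 × 10⁴/well, grown overnight, treated with vehicle (0.1% ethanol v/v) or compound (10 µM) for 2 h, then EBI (100 µM) added for 1.5 h. Cells washed with ice-cold PBS, lysed in Laemmli buffer, run on SDS-PAGE, blotted and probed for β-tubulin to detect the faster-migrating β-tubulin–EBI adduct; GAPDH reprobe for loading; three independent experiments.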

| Structure (SMILES) | IC50 (MCF7) [µM] | IC50 (HL-60) [µM] | IC50 (HT-29 [1]) [µM] | further results |
| --- | --- | --- | --- | --- |
| COc1cc(N2C(=O)C(Oc3ccccc3)C2c2ccc(SC)cc2)cc(OC)c1OC (mixture of isomers) | 0.152 | 0.388 | 0.336 | – |
| CCSc1ccc(C2C(Oc3ccccc3)C(=O)N2c2cc(OC)c(OC)c(OC)c2)cc1 (mixture of isomers) | 0.21 | 0.508 | 0.632 | – |
| COc1cc(N2C(=O)C(c3ccccc3)C2c2ccc(O)cc2)cc(OC)c1OC (mixture of isomers) | > 50 | > 50 | > 50 | – |
| COc1ccc(C2CC(=O)N2c2cc(OC)c(OC)c(OC)c2)cc1O (racemic) | 0.006 | 0.008 | 0.521 | – |
| C=CC1C(=O)N(c2cc(OC)c(OC)c(OC)c2)C1c1ccc(SC)cc1 (racemic) | 0.051 | 0.061 | 0.113 | fold change (FC) (Tubulin (Bos taurus)): 3.4 |
| C=CC1C(=O)N(c2cc(OC)c(OC)c(OC)c2)C1c1ccc(SCC)cc1 (racemic) | 0.181 | 0.32 | 0.257 | – |
| CCOc1ccc(C2C(Oc3ccccc3)C(=O)N2c2cc(OC)c(OC)c(OC)c2)cc1 (racemic) | 0.069 | 0.494 | 0.388 | – |
| CCSc1ccc(C2C(Cl)C(=O)N2c2cc(OC)c(OC)c(OC)c2)cc1 (racemic) | 0.251 | 0.385 | 0.238 | – |
| CCSc1ccc(C2N(c3cc(OC)c(OC)c(OC)c3)C(=O)C2(Cl)Cl)cc1 (racemic) | 0.66 | 0.481 | 0.554 | – |
| CCSc1ccc(C2C(C3CC3)C(=O)N2c2cc(OC)c(OC)c(OC)c2)cc1 (racemic) | 0.606 | 0.803 | 1.56 | – |
| CCSc1ccc(C2C(c3ccccc3)C(=O)N2c2cc(OC)c(OC)c(OC)c2)cc1 (racemic) | 0.38 | 0.43 | 3.14 | – |
| COc1cc(N2C(=O)C(Cl)C2c2ccc(SC)cc2)cc(OC)c1OC (racemic) | 0.073 | 0.522 | 0.137 | inhibition [2]: Active; fold change (FC) (Tubulin (Bos taurus)): 2 |
| C=CC1C(=O)N(c2cc(OC)c(OC)c(OC)c2)C1c1ccc(OC)cc1 (racemic) | 0.017 | 0.033 | 0.01 | – |
| COc1ccc([C@@H]2[C@@H](Oc3ccccc3)C(=O)N2c2cc(OC)c(OC)c(OC)c2)cc1O (relative stereo) | 0.023 | 0.007 | 0.692 | – |
| COc1ccc(/C=C\c2cc(OC)c(OC)c(OC)c2)cc1O [COMBRETASTATIN A4] | 0.0035 | 0.0019 | 4.17 | Activity (HT-29 [3]): 52%; Activity (HT-29 [4]): 15%; Activity (HT-29 [5]): 14%; Activity (HT-29 [6]): 50%; fold change (FC) (Tubulin (Bos taurus)): 2; Activity (Tubulin (Homo sapiens)): inactive; inhibition [7]: Active |

Now from value to compound, other results behind:

| IC50 (MCF7) [µM] | IC50 (HL-60) [µM] | IC50 (HT-29 [1]) [µM] | Structure (SMILES) | further results |
| --- | --- | --- | --- | --- |
| 0.007 | 0.011 | 0.015 | CCOc1ccc(C2C(O)C(=O)N2c2cc(OC)c(OC)c(OC)c2)cc1 (mixture of isomers) | – |
| – | 0.076 | 0.065 | COc1ccc(C2CC(=O)N2c2cc(OC)c(OC)c(OC)c2)cc1 (racemic) | – |
| 0.056 | 0.161 | 0.135 | COc1ccc(C2C(Cl)C(=O)N2c2cc(OC)c(OC)c(OC)c2)cc1 (racemic) | – |
| 0.067 | 0.069 | 0.108 | COc1cc(N2C(=O)CC2c2ccc(SC)cc2)cc(OC)c1OC (racemic) | – |
| 0.131 | 0.279 | 0.204 | COc1cc(N2C(=O)C(C3CC3)C2c2ccc(SC)cc2)cc(OC)c1OC (racemic) | – |
| 0.023 | 0.019 | 0.052 | COc1ccc(C2C(Oc3ccccc3)C(=O)N2c2cc(OC)c(OC)c(OC)c2)cc1 (racemic) | – |
| 0.003 | 0.005 | 0.463 | COc1ccc(C2C(O)C(=O)N2c2cc(OC)c(OC)c(OC)c2)cc1O (racemic) | – |
| 0.087 | 0.209 | 0.203 | CCOc1ccc(C2C(Cl)C(=O)N2c2cc(OC)c(OC)c(OC)c2)cc1 (racemic) | – |
| 0.141 | 0.204 | 0.311 | CCSc1ccc(C2CC(=O)N2c2cc(OC)c(OC)c(OC)c2)cc1 (racemic) | – |
| 0.064 | 0.088 | 0.065 | CCOc1ccc(C2CC(=O)N2c2cc(OC)c(OC)c(OC)c2)cc1 (racemic) | – |
| 0.27 | 0.182 | 0.325 | CCOc1ccc(C2N(c3cc(OC)c(OC)c(OC)c3)C(=O)C2(Cl)Cl)cc1 (racemic) | – |
| 0.014 | 0.035 | 0.097 | C=CC1C(=O)N(c2cc(OC)c(OC)c(OC)c2)C1c1ccc(OCC)cc1 (racemic) | – |
| 0.291 | 0.223 | 0.306 | COc1cc(N2C(=O)C(Cl)(Cl)C2c2ccc(SC)cc2)cc(OC)c1OC (racemic) | – |
| 0.133 | 0.144 | 0.271 | COc1ccc(C2N(c3cc(OC)c(OC)c(OC)c3)C(=O)C2(Cl)Cl)cc1 (racemic) | – |
| 0.006 | 0.016 | 0.012 | CCSc1ccc(C2C(O)C(=O)N2c2cc(OC)c(OC)c(OC)c2)cc1 (racemic) | – |
| 0.05 | 0.074 | 0.075 | CCOc1ccc(C2C(c3ccccc3)C(=O)N2c2cc(OC)c(OC)c(OC)c2)cc1 (racemic) | – |
| 0.004 | 0.013 | 0.012 | COc1ccc(C2C(O)C(=O)N2c2cc(OC)c(OC)c(OC)c2)cc1 (racemic) | – |
